Format in all cases: functional, cell-based
Common to all, as to settings: COS-1

For test [1], the target named is T1, Thyroid hormone receptor alpha (Homo sapiens) (UniProt P10827).
T1 sequence (whole entry): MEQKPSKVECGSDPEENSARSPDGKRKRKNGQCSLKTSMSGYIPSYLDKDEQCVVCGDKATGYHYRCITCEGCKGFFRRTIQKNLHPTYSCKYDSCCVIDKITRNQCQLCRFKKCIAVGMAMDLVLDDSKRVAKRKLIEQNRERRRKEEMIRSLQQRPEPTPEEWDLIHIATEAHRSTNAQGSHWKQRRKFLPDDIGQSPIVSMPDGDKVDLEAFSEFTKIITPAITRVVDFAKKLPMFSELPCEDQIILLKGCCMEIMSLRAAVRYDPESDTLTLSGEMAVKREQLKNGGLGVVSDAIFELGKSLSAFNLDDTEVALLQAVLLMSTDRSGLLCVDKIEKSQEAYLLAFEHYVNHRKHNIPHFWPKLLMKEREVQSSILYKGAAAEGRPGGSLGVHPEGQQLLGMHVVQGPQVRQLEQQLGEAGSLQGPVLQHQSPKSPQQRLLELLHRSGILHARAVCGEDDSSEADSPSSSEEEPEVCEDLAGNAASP
As to the kind of experiment: Agonist activity at human thyroid hormone receptor alpha-1 expressed in COS1 cells by transactivation assay after 40 hrs. The essentials:
(§1)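 COS-1 cells were seeded at 8 × 10⁴ per well in 5% FBS/DMEM and grown overnight at 37 °C, 5% CO₂. In serum-free DMEM with Lipofectamine 2000 they were transfected with pCMX-hTRα1 (α1) or pCDNA-hTRβ1 (β1) (100 ng), (TREpal)₃-TKLUC reporter (200 ng) and pCMVβ reference. After 4–5 h, charcoal-dextran FBS medium and compounds (final 0.5% EtOH) were added for 40 h. Read-out was luciferase normalised to β-galactosidase.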

The target in test [2] is T2, Thyroid hormone receptor beta (Homo sapiens) (UniProt P10828).
T2 sequence (whole entry): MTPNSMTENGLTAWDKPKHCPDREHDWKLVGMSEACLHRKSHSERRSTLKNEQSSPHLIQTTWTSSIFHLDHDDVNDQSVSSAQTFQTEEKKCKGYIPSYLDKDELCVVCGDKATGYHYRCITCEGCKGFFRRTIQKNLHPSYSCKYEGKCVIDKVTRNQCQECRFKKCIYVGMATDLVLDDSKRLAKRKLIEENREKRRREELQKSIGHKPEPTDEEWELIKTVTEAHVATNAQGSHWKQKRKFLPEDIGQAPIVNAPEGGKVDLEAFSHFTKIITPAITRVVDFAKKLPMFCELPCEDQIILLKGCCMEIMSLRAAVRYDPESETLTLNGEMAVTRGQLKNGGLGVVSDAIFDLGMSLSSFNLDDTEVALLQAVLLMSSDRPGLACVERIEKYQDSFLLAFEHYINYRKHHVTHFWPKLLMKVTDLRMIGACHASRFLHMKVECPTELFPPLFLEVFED
As to the kind of experiment: Agonist activity at human thyroid hormone receptor beta-1 expressed in COS1 cells by transactivation assay after 40 hrs. The essentials:
as §1

Test [3] has as its target T1, Thyroid hormone receptor alpha (Homo sapiens). Nature of the test: Antagonist activity at human thyroid hormone receptor alpha-1 expressed in COS1 cells by transactivation assay after 40 hrs. The essentials:
(§2)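 Same COS-1 transfection (pCMX-hTRα1 or pCDNA-hTRβ1 with (TREpal)₃-TKLUC and pCMVβ) and 40 h treatment in charcoal-dextran FBS medium, 0.5% EtOH final. Compounds were added alongside 3 × 10⁻⁹ M T₃. Luciferase was normalised to β-galactosidase and expressed as percent of the T₃-alone value (100%). Means ± SD, n = 3.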

Test [4] addresses T2, Thyroid hormone receptor beta (Homo sapiens). Nature of the test: Antagonist activity at human thyroid hormone receptor beta-1 expressed in COS1 cells by transactivation assay after 40 hrs. An outline of the steps: as §2

Results on seven compounds are retold here after ChEMBL document CHEMBL1147905, “Novel thyroid hormone receptor antagonists with an N-alkylated diphenylamine skeleton” (Bioorg Med Chem, 2007).

Calls of active or inactive are those of the source. No cut-off for these calls is given here.

Take `Cc1cc(CC2SC(=O)NC2=O)cc(C)c1N(Cc1ccccc1)c1ccc(O)c(C(C)C)c1` (stereo not drawn): the result in test [1] and in test [2] was inactive. The outcome in test [3] and in test [4] was Active.
In the case of `Cc1cc(CC2SC(=O)NC2=O)cc(C)c1N(CC(C)C)c1ccc(O)c(C(C)C)c1` (stereo not drawn), the result in test [1] and in test [2] was inactive. Further, the result in test [3] and in test [4] was Active.
Turning to `Cc1cc(CC2SC(=O)NC2=O)cc(C)c1N(C)c1ccc(O)c(C(C)C)c1` (stereo not drawn), the outcome in test [1] and in test [2] was Active. For the same compound, the result in test [3] and in test [4] was inactive.
Regarding `Cc1cc(CC2SC(=O)NC2=O)cc(C)c1N(CC1CCCCC1)c1ccc(O)c(C(C)C)c1` (stereo not drawn), the result in test [1] and in test [2] was inactive. Besides, the result in test [3] and in test [4] was Active.
For `Cc1cc(CC2SC(=O)NC2=O)cc(C)c1N(CC1CC1)c1ccc(O)c(C(C)C)c1` (stereo not drawn), the outcome in test [1] and in test [2] was inactive. Also, the result in test [3] and in test [4] was Active.
On to `CC(C)=CCN(c1ccc(O)c(C(C)C)c1)c1c(C)cc(CC2SC(=O)NC2=O)cc1C` (stereo not drawn), for which the outcome in test [1] and in test [2] was inactive. Besides, the outcome in test [3] and in test [4] was Active.
For `CCCCCCN(c1ccc(O)c(C(C)C)c1)c1c(C)cc(CC2SC(=O)NC2=O)cc1C` (stereo not drawn), the outcome in test [1] and in test [2] was inactive. Besides, the outcome in test [3] and in test [4] was Active.
